# Only some compounds are listed: those with a hit (about 1.5% of all), similar ones and a draw of the others.
# Cneo AK release: Cryptococcus neoformans cell lysis inducers, primary screen, AK release luminescence, single concentration; C. neoformans lysis, adenylate kinase release luminescence, 4 h; normalised: neutral wells 0, clomiphene wells 100; hit rate 0.2% among 360,000; lysis activity, % at 15 µM;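 active means mean lysis activity across replicates of at least 80%, whatever share of replicates individually reach that level; inactive means mean lysis activity below 80%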
#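 Test system: log-phase Cryptococcus neoformans yeast cells. Input: 5 × 10^6 yeast cells/mL. Medium: fresh YPD growth medium. Doses: single dose. Incubation: static 4 h at 37 °C with compound, 1 h detection. Measured by: luminescent adenylate kinase detection reagent. Read-out: signal increase indicating cell lysis. Benchmarks: Clomiphene.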
# C2C12 statin: suppressors of statin myotoxicity in C2C12 myotubes, primary screen, cell-based, single point, plate reader. hit rate 0.78% among 330,000. C2C12 myotubes + simvastatin, ATP luminescence, 48 h; scaled: DMSO 0, geranylgeraniol control 100. AID 602340, 2012. rescue of ATP level, % at 7.49 µM;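 active means mean ATP rescue above about 67%, or every replicate alone reaching that limit, limit read from the data, passing the limit was not always enough; inconclusive means no clear call, values can overlap the other calls; inactive means mean under the limit and some replicate under it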;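 further: myotubes were challenged with 10 µM simvastatin during compound exposure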
# Mot1-301 SUMO: yeast Mot1-301 growth rescue at high temperature, primary screen, SUMOylation pathway inhibitor project, S. cerevisiae, ATP luminescence, 38.5C. S. cerevisiae Mot1-301 growth rescue; percent above DMSO median, 100 means doubled. growth rescue, % at 18.8 µM. hit rate 1% among 320,000. AID 2716, 2010;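 active means every valid replicate shows activation above 250% relative to neutral control wells; inactive means the rest, any valid replicate at or below 250%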;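 further: OY570 slx delta 5 strain wells were the positive control but not used for scaling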
# Yeast Mot1 SUMO: growth restoration of Mot1-301 yeast on galactose, dose response, SUMO pathway inhibitor project, whole organism, S. cerevisiae, ATP luminescence, cherry-picked samples. shares compounds with Mot1-301 SUMO. S. cerevisiae Mot1-301 galactose growth, 24 h; -100 = growth of slx-deleted rescue strain. growth activity, percent, % at 42 µM. 2,300 tested, under 10 active. AID 493004, 2010;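 active means Signal drops as the depositor expects, and the fitted half-maximal dose is no more than ten times the top valid tested dose; inconclusive means Poor fit, or a flat curve whose signal drops by 30% to 70%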;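 further: more negative values mean stronger growth rescue toward the control strain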
# * marks the source's active call; other numbers are inactive results; u = inconclusive; x = not tested or not shown; + = active, no number.
SMILES,Cneo AK release,C2C12 statin,Mot1-301 SUMO,Yeast Mot1 SUMO
CCCN1[C@H](C(=O)OC)[C@@H](CO)[C@@H]2Cn3c(ccc(C4=CCCC4)c3=O)[C@@H]21,54,-2,x,x
COC(=O)c1cc(OC)c(OC)cc1NC(=O)Nc1ccc(OC)cc1,x,x,21,x
COCC(=O)Nc1ccc2c(c1)[C@H]1C[C@H](CC(=O)NCc3cc(F)ccc3F)O[C@H](CO)[C@H]1O2,-38,0,x,x
OCCN1CN=C(Nc2nc3ccccc3o2)NC1,-2,-11,+,0
O=C(c1ccco1)N1CCN(C(=O)C2Cc3ccccc3CN2S(=O)(=O)c2ccc(F)cc2)CC1 (configuration not stated),-1,-3,901*,0
CCCCSCCCNC(=O)Nc1cccc(OC)c1,3,-5,549*,-1
Cc1ccc(C(=O)c2cc([N+](=O)[O-])ccc2N2CCCCC2)cc1C,x,x,500*,0
CCCC#Cc1cnc2c(c1)C(=O)N([C@@H](C)CO)C[C@H](C)[C@@H](CN(C)C(=O)C1CCC1)O2,-1,16,x,x
O=C1CC(c2ccccc2)Oc2cc(O)cc(O)c21 (configuration not stated),0,13,8,x
Cc1cc2ncn(/N=C/c3cccnc3)c2cc1C,0,-7,-10,x
O=C(CSc1nnnn1C1CCCCC1)Nc1ccccc1F,x,x,0,x
CN(C)CC#Cc1cccc(-c2nc(C(=O)O)cc3c2[C@H](CCO)N(S(=O)C(C)(C)C)C3)c1 (some centres not stated),-8,x,x,x
O=C(N/N=C/C(Br)=C/c1ccccc1)c1cccnc1,1,x,500*,-2
CNC[C@@H]1OCCCC[C@H](C)Oc2ccc(NC(=O)Nc3ccc(C(F)(F)F)cc3)cc2C(=O)N([C@H](C)CO)C[C@@H]1C,x,-9,x,x
C[C@H]1CN([C@@H](C)CO)C(=O)c2cc(-c3ccc(C#N)cc3)cnc2O[C@H]1CN(C)C(=O)Nc1ccccc1,-8,26,x,x
CCOC(=O)CSc1nc2sc3c(c2c(=O)[nH]1)CC(C)(CC)OC3 (configuration not stated),-4,-10,-10,x
CCCNC(=O)CN(c1ccc(F)cc1)S(=O)(=O)c1ccc2c(c1)OCCO2,1,8,847*,0
O=C1Nc2ccccc2C1=Nc1cccc(Cl)c1,-1,2,143,x
COc1cc2ccccc2cc1C(=O)Nc1ccc(CN2CCOCC2)cc1,0,-31,394*,-1
Cc1ccc(S(=O)(=O)CCC(=O)Nc2ccc3nc(C)sc3c2)cc1,1,-1,-6,x
C/C=C\C=C/C(=O)Nc1cccc(C2=NOC3(C2)C[C@@H](C(N)=O)N(C(=O)c2ccccc2)C3)c1 (some centres not stated),x,x,433*,0
O=C(c1ccc(COc2ccccc2Cl)o1)N1N=C(C(F)F)CC1(O)C(F)F (configuration not stated),5,x,438*,0
O=C(C[C@@H]1CC[C@H]2[C@@H](COC[C@@H](O)CN2CC2CCCCC2)O1)NCc1ccc(F)cc1,1,11,x,x
Cc1nn(C)c(C)c1/C=N/NC(=O)C(C)(C)Oc1ccc(Cl)cc1,0,55,591*,1
Cn1c(SCC(=O)N/N=C/c2ccc([N+](=O)[O-])s2)nnc1-c1ccc(Cl)cc1,x,x,958*,0
SMILES,Cneo AK release,C2C12 statin,Mot1-301 SUMO,Yeast Mot1 SUMO
COc1ccc(C[C@@H]2CCc3cnnn3COC[C@@H](Cc3ccccc3)NC2=O)cc1,-1,x,x,x
CO[C@@H]1CN(C)C(=O)c2cc(NC(C)=O)ccc2OC[C@@H](C)N(C(=O)c2ccncc2)C[C@H]1C,-1,4,x,x
C[C@H](CO)N1C[C@H](C)[C@@H](CN(C)Cc2ccc3c(c2)OCO3)Oc2ccc(NC(=O)C3CC3)cc2C1=O,1,4,x,x
C[C@@H]1CN([C@@H](C)CO)C(=O)CCCn2cc(nn2)CO[C@H]1CN(C)C,x,-11,x,x
C[C@@H]1CN([C@H](C)CO)C(=O)c2cc(C#CC3CCCC3)cnc2O[C@@H]1CN(C)C(=O)Nc1ccccc1,3,-9,x,x
Cc1ccc(/C=C/C(=O)O)cc1S(=O)(=O)N(CCO)CCO,-4,x,390*,0
Cc1noc(C)c1S(=O)(=O)N(C)C[C@H]1OCCCC[C@@H](C)Oc2ccc(NC(=O)Nc3ccccc3)cc2C(=O)N([C@@H](C)CO)C[C@@H]1C,-3,x,x,x
COc1ccc(-n2nnnc2SCC#CCO)cc1,-2,-5,6,x
Cc1nc(N2CCN(c3ccccn3)CC2)c2c(C)c(C(=O)N3CCN(c4ccccc4F)CC3)sc2n1,0,-16,427*,0
O=C(NC(=S)Nc1ccc(F)c([N+](=O)[O-])c1)c1ccccc1F,x,x,0,x
COc1ccc(NC(=S)N2CCC(Cc3ccccc3)CC2)cc1OC,3,x,20,x
COc1ccc(-c2c(C#Cc3ccc(N(C)C)cc3)c3ccccc3n2C)cc1,-1,7,-11,x
C[C@@H]1CN([C@H](C)CO)C(=O)c2cccc(NC(=O)c3ccc(-c4nccs4)cc3)c2O[C@H]1CN(C)C(=O)Nc1ccc(F)cc1,7,-21,x,x
CC(C)C1=CC(=Nc2ccc(S(N)(=O)=O)cc2)C=C(C(C)C)C1=O,0,-1,+,0
CNC(=O)C[C@@H]1CC[C@H]2[C@@H](COc3ccc(NC(=O)Cc4cccs4)cc3C(=O)N2C)O1,-1,10,x,x
O=C(Nc1nnc(-c2ccco2)o1)c1ccc(S(=O)(=O)N2CCCC2)cc1,x,x,474*,0
C[C@@H]1CN([C@@H](C)CO)C(=O)Cc2cc(NC(=O)Nc3ccc(C(F)(F)F)cc3)ccc2O[C@@H]1CN(C)Cc1ccc(C(=O)Nc2ccccc2N)cc1,6,-115,x,x
CO[C@H]1CN(C)C(=O)c2cc(NS(C)(=O)=O)ccc2OC[C@@H](C)N(CCC(F)(F)F)C[C@@H]1C,-4,19,x,x
Cn1c(=O)c2ncn(CC(=O)Nc3ccc4c5c(cccc35)CC4)c2n(C)c1=O,0,30,-16,x
CCOC(=O)c1nn(-c2ccc(C)cc2)c(C)c1C(C)=O,4,-10,-5,x
O=C1NC(=NCc2ccccc2)S/C1=C\c1ccccc1,0,x,6,x
COCc1nc2ccccc2n1Cc1ccccc1,1,2,337,x
CO[C@@H]1CC[C@@H]2CCN(C)C(=O)[C@@H](C)[C@H](OC)CN(C)C(=O)c3cc(C#N)ccc3OC[C@@H]1O2,-2,7,x,x
Cc1ccc(-c2noc(C3CCCN(S(=O)(=O)c4ccc5ccccc5c4)C3)n2)o1 (configuration not stated),x,x,765*,0

# Source: PubChem BioAssay
